Results reported in ChEMBL document CHEMBL2375313, “Synthesis, in vitro antitumor evaluation and DNA-binding study of novel tetrahydroquinolines and some derived tricyclic and tetracyclic ring systems” (Eur J Med Chem, 2013).

Legend:
Format in all cases: functional
[1] = tested on: HCT-116; assay: Cytotoxicity against human HCT116 cells assessed as growth inhibition at 10 uM after 48 hrs by sulphorhodamine B assay; details: HCT-116, 48 h, read-out: GI
Summary of the method: (§1)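 NCI-60 one-dose screen per the NCI Drug Evaluation Branch protocol. Cells given a single 10 µM concentration with 48 h continuous exposure. Growth estimated by sulphorhodamine B protein assay. Result expressed as percentage growth inhibition relative to untreated growth.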

[2] = tested on: K562; assay: Cytotoxicity against human K562 cells assessed as growth inhibition at 10 uM after 48 hrs by sulphorhodamine B assay; details: K562, 48 h, read-out: GI; summary of the method: as §1
[3] = tested on: OVCAR-5; assay: Cytotoxicity against human OVCAR5 cells assessed as growth inhibition at 10 uM after 48 hrs by sulphorhodamine B assay; details: OVCAR-5, 48 h, read-out: GI; summary of the method: as §1
[4] = tested on: SNB-19; assay: Cytotoxicity against human SNB19 cells assessed as growth inhibition at 10 uM after 48 hrs by sulphorhodamine B assay; details: SNB-19, 48 h, read-out: GI; summary of the method: as §1
[5] = tested on: Hs-578T; assay: Cytotoxicity against human Hs578T cells assessed as growth inhibition at 10 uM after 48 hrs by sulphorhodamine B assay; details: read-out: GI; summary of the method: as §1
[6] = tested on: SF-295; assay: Cytotoxicity against human SF295 cells assessed as growth inhibition at 10 uM after 48 hrs by sulphorhodamine B assay; details: SF-295, 48 h, read-out: GI; summary of the method: as §1
[7] = tested on: NCI/ADR-RES; assay: Cytotoxicity against human NCI/ADR-RES cells assessed as growth inhibition at 10 uM after 48 hrs by sulphorhodamine B assay; details: read-out: GI; summary of the method: as §1
[8] = tested on: A549; assay: Cytotoxicity against human A549 cells assessed as growth inhibition at 10 uM after 48 hrs by sulphorhodamine B assay; details: A549, 48 h, read-out: GI; summary of the method: as §1
[9] = tested on: SNB-75; assay: Cytotoxicity against human SNB75 cells assessed as growth inhibition at 10 uM after 48 hrs by sulphorhodamine B assay; details: SNB-75, 48 h, read-out: GI; summary of the method: as §1
[10] = tested on: SK-OV-3; assay: Cytotoxicity against human SKOV3 cells assessed as growth inhibition at 10 uM after 48 hrs by sulphorhodamine B assay; details: SK-OV-3, 48 h, read-out: GI; summary of the method: as §1
[11] = tested on: NCI-H522; assay: Cytotoxicity against human NCI-H522 cells assessed as growth inhibition at 10 uM after 48 hrs by sulphorhodamine B assay; details: NCI-H522, 48 h, read-out: GI; summary of the method: as §1
[12] = tested on: T47D; assay: Cytotoxicity against human T47D cells assessed as growth inhibition at 10 uM after 48 hrs by sulphorhodamine B assay; details: read-out: GI; summary of the method: as §1
[13] = tested on: SK-MEL-2; assay: Cytotoxicity against human SK-MEL-2 cells assessed as growth inhibition at 10 uM after 48 hrs by sulphorhodamine B assay; details: SK-MEL-2, 48 h, read-out: GI; summary of the method: as §1
[14] = tested on: DU-145; assay: Cytotoxicity against human DU145 cells assessed as growth inhibition at 10 uM after 48 hrs by sulphorhodamine B assay; details: DU-145, 48 h, read-out: GI; summary of the method: as §1
[15] = tested on: CCRF-CEM; assay: Cytotoxicity against human CCRF-CEM cells assessed as growth inhibition at 10 uM after 48 hrs by sulphorhodamine B assay; details: read-out: GI; summary of the method: as §1
[16] = tested on: MDA-MB-468; assay: Cytotoxicity against human MDA-MB-468 cells assessed as growth inhibition at 10 uM after 48 hrs by sulphorhodamine B assay; details: MDA-MB-468, 48 h, read-out: GI; summary of the method: as §1
[17] = tested on: IGROV-1; assay: Cytotoxicity against human IGROV1 cells assessed as growth inhibition at 10 uM after 48 hrs by sulphorhodamine B assay; details: IGROV-1, 48 h, read-out: GI; summary of the method: as §1
[18] = tested on: SK-MEL-5; assay: Cytotoxicity against human SK-MEL-5 cells assessed as growth inhibition at 10 uM after 48 hrs by sulphorhodamine B assay; details: SK-MEL-5, 48 h, read-out: GI; summary of the method: as §1
[19] = tested on: NCI-H23; assay: Cytotoxicity against human NCI-H23 cells assessed as growth inhibition at 10 uM after 48 hrs by sulphorhodamine B assay; details: NCI-H23, 48 h, read-out: GI; summary of the method: as §1
[20] = tested on: UACC-62; assay: Cytotoxicity against human UACC62 cells assessed as growth inhibition at 10 uM after 48 hrs by sulphorhodamine B assay; details: UACC-62, 48 h, read-out: GI; summary of the method: as §1
[21] = tested on: MDA-MB-435; assay: Cytotoxicity against human MDA-MB-435 cells assessed as growth inhibition at 10 uM after 48 hrs by sulphorhodamine B assay; details: MDA-MB-435, 48 h, read-out: GI; summary of the method: as §1
[22] = tested on: RXF 393; assay: Cytotoxicity against human RXF393 cells assessed as growth inhibition at 10 uM after 48 hrs by sulphorhodamine B assay; details: RXF 393, 48 h, read-out: GI; summary of the method: as §1
[23] = tested on: CAKI-1; assay: Cytotoxicity against human Caki1 cells assessed as growth inhibition at 10 uM after 48 hrs by sulphorhodamine B assay; details: CAKI-1, 48 h, read-out: GI; summary of the method: as §1
[24] = tested on: U-251; assay: Cytotoxicity against human U251 cells assessed as growth inhibition at 10 uM after 48 hrs by sulphorhodamine B assay; details: U-251, 48 h, read-out: GI; summary of the method: as §1
[25] = tested on: UO-31; assay: Cytotoxicity against human UO31 cells assessed as growth inhibition at 10 uM after 48 hrs by sulphorhodamine B assay; details: UO-31, 48 h, read-out: GI; summary of the method: as §1
[26] = tested on: SR; assay: Cytotoxicity against human SR cells assessed as growth inhibition at 10 uM after 48 hrs by sulphorhodamine B assay; details: read-out: GI; summary of the method: as §1
[27] = tested on: OVCAR-4; assay: Cytotoxicity against human OVCAR4 cells assessed as growth inhibition at 10 uM after 48 hrs by sulphorhodamine B assay; details: OVCAR-4, 48 h, read-out: GI; summary of the method: as §1
[28] = tested on: LOX IMVI; assay: Cytotoxicity against human LOXIMVI cells assessed as growth inhibition at 10 uM after 48 hrs by sulphorhodamine B assay; details: read-out: GI; summary of the method: as §1
[29] = tested on: RPMI-8226; assay: Cytotoxicity against human RPMI8226 cells assessed as growth inhibition at 10 uM after 48 hrs by sulphorhodamine B assay; details: RPMI-8226, 48 h, read-out: GI; summary of the method: as §1
[30] = tested on: SF-268; assay: Cytotoxicity against human SF268 cells assessed as growth inhibition at 10 uM after 48 hrs by sulphorhodamine B assay; details: SF-268, 48 h, read-out: GI; summary of the method: as §1
[31] = Cytotoxicity against human EKVX cells assessed as growth inhibition at 10 uM after 48 hrs by sulphorhodamine B assay; details: read-out: GI; summary of the method: as §1
[32] = tested on: HCT-15; assay: Cytotoxicity against human HCT15 cells assessed as growth inhibition at 10 uM after 48 hrs by sulphorhodamine B assay; details: HCT-15, 48 h, read-out: GI; summary of the method: as §1
[33] = tested on: A498; assay: Cytotoxicity against human A498 cells assessed as growth inhibition at 10 uM after 48 hrs by sulphorhodamine B assay; details: A498, 48 h, read-out: GI; summary of the method: as §1
[34] = tested on: MOLT-4; assay: Cytotoxicity against human MOLT4 cells assessed as growth inhibition at 10 uM after 48 hrs by sulphorhodamine B assay; details: MOLT-4, 48 h, read-out: GI; summary of the method: as §1
[35] = tested on: ACHN; assay: Cytotoxicity against human ACHN cells assessed as growth inhibition at 10 uM after 48 hrs by sulphorhodamine B assay; details: read-out: GI; summary of the method: as §1
[36] = tested on: PC-3; assay: Cytotoxicity against human PC3 cells assessed as growth inhibition at 10 uM after 48 hrs by sulphorhodamine B assay; details: PC-3, 48 h, read-out: GI; summary of the method: as §1
[37] = tested on: MCF7; assay: Cytotoxicity against human MCF7 cells assessed as growth inhibition at 10 uM after 48 hrs by sulphorhodamine B assay; details: MCF7, 48 h, read-out: GI; summary of the method: as §1
[38] = tested on: HOP-92; assay: Cytotoxicity against human HOP92 cells assessed as growth inhibition at 10 uM after 48 hrs by sulphorhodamine B assay; details: HOP-92, 48 h, read-out: GI; summary of the method: as §1
[39] = tested on: M14; assay: Cytotoxicity against human M14 cells assessed as growth inhibition at 10 uM after 48 hrs by sulphorhodamine B assay; details: M14, 48 h, read-out: GI; summary of the method: as §1
[40] = tested on: HL-60(TB); assay: Cytotoxicity against human HL-60(TB) cells assessed as growth inhibition at 10 uM after 48 hrs by sulphorhodamine B assay; details: HL-60, 48 h, read-out: GI
Summary of the method: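 NCI-60 one-dose primary screen run to the Drug Evaluation Branch protocol. Cells are exposed to a single 10 µM concentration for 48 h continuously, and growth is read by SRB protein assay. Data are reported as percent growth of treated cells, expressed as % growth inhibition.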

[41] = tested on: HT-29; assay: Cytotoxicity against human HT-29 cells assessed as growth inhibition at 10 uM after 48 hrs by sulphorhodamine B assay; details: HT-29, 48 h, read-out: GI; summary of the method: as §1

With `CCSc1nc(N)c2c(-c3ccc(OC)cc3)c3c(nc2n1)C(C)CCC3` (stereo unspecified) the inhibition of growth at 10 µM [1] was 20%, the inhibition of growth at 10 µM [2] was 32.5% and the inhibition of growth at 10 µM [3] was < 10%. For the same molecule, the inhibition of growth at 10 µM [4] was 12.5%, the inhibition of growth at 10 µM [5] was 36.2% and the inhibition of growth at 10 µM [6] was < 10%. For the same molecule, the inhibition of growth at 10 µM [7] was < 10%, the inhibition of growth at 10 µM [8] was 16% and the inhibition of growth at 10 µM [9] was < 10%. For the same molecule, the inhibition of growth at 10 µM [10] was < 10%, the inhibition of growth at 10 µM [11] was 13.2% and the inhibition of growth at 10 µM [12] was 41%. The inhibition of growth at 10 µM [13] was < 10%, the inhibition of growth at 10 µM [14] was 24.5% and the inhibition of growth at 10 µM [15] was 26.4%. For the same molecule, the inhibition of growth at 10 µM [16] was 13.8%, the inhibition of growth at 10 µM [17] was < 10% and the inhibition of growth at 10 µM [18] was 11.4%. For the same molecule, the inhibition of growth at 10 µM [19] was < 10%, the inhibition of growth at 10 µM [20] was 25% and the inhibition of growth at 10 µM [21] was < 10%. The inhibition of growth at 10 µM [22] was 25.9%, the inhibition of growth at 10 µM [23] was < 10% and the inhibition of growth at 10 µM [24] was 16%. For the same molecule, the inhibition of growth at 10 µM [25] was 10.5%, the inhibition of growth at 10 µM [26] was < 10% and the inhibition of growth at 10 µM [27] was 26.8%. The inhibition of growth at 10 µM [28] was 10.6%, the inhibition of growth at 10 µM [29] was 25.5% and the inhibition of growth at 10 µM [30] was < 10%. The inhibition of growth at 10 µM [31] was < 10%, the inhibition of growth at 10 µM [32] was 23.8% and the inhibition of growth at 10 µM [33] was < 10%. It also gave an inhibition of growth at 10 µM [34] of 29%, an inhibition of growth at 10 µM [35] of 30.8% and an inhibition of growth at 10 µM [36] of 31.4%. For the same molecule, the inhibition of growth at 10 µM [37] was < 10%, the inhibition of growth at 10 µM [38] was 26.8% and the inhibition of growth at 10 µM [39] was < 10%. For the same molecule, the inhibition of growth at 10 µM [40] was 34.5% and the inhibition of growth at 10 µM [41] was 23.3%.
